# ChEMBL document CHEMBL1165965, “Synthesis and structure-activity relationships of 1,2,3,4-tetrahydropyrido[2,3-b]pyrazines as potent and selective inhibitors of the anaplastic lymphoma kinase” (Bioorg Med Chem, 2010)
# Legend:
# [1] = molecular target: Casein kinase I isoform epsilon (Homo sapiens) (UniProt P49674); assay: Inhibition of CSNK1E at 1 uM
# In short: (§1)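 Single-concentration screen using Ambit Bioscience KINOMEscan technology across a panel of 250–400 kinases. Per-kinase inhibition from this screen was summarized as S(90), the fraction of kinases inhibited by more than 90%.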
# [2] = molecular target: T1, Serine/threonine-protein kinase D2 (Homo sapiens) (UniProt Q9BZL6); assay: Inhibition of PRKD2 at 1 uM
# T1 sequence (whole entry): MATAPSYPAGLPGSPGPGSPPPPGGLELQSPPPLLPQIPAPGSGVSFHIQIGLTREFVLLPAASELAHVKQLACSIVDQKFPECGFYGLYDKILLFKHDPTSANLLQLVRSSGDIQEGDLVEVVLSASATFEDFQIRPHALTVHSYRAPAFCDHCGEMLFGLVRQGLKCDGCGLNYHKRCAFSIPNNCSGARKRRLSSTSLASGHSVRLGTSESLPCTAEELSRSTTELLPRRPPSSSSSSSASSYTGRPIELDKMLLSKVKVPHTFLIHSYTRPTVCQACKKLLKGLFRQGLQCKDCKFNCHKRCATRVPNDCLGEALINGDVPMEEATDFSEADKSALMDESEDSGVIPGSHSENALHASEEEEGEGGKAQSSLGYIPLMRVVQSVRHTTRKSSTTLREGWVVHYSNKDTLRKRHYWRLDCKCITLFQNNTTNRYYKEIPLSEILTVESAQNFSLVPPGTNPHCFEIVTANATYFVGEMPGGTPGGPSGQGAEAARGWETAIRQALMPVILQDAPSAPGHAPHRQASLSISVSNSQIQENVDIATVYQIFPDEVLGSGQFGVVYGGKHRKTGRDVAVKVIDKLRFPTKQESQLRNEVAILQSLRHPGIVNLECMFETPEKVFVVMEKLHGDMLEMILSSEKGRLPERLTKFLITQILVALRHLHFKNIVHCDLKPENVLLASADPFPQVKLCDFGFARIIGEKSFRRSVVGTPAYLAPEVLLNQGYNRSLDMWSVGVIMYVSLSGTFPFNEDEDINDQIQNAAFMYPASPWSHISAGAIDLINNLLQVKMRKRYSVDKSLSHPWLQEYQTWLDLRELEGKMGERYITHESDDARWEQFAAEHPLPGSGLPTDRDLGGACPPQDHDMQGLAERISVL
# [3] = molecular target: Epidermal growth factor receptor (Homo sapiens) (UniProt P04626+P00533+Q15303+P21860); assay: Inhibition of EGFR L747-E749del, A750P mutant at 1 uM; format: protein assay; in short: as §1
# [4] = test system: Phosphatidylinositol 4,5-bisphosphate 3-kinase catalytic subunit alpha isoform (Homo sapiens), P42336 [Q546K]; assay: Inhibition of PIK3CA Q546K mutant at 1 uM
# [5] = molecular target: T2, Serine/threonine-protein kinase RIO1 (Homo sapiens) (UniProt Q9BRS2); assay: Inhibition of RIOK1 at 1 uM
# T2 sequence (whole entry): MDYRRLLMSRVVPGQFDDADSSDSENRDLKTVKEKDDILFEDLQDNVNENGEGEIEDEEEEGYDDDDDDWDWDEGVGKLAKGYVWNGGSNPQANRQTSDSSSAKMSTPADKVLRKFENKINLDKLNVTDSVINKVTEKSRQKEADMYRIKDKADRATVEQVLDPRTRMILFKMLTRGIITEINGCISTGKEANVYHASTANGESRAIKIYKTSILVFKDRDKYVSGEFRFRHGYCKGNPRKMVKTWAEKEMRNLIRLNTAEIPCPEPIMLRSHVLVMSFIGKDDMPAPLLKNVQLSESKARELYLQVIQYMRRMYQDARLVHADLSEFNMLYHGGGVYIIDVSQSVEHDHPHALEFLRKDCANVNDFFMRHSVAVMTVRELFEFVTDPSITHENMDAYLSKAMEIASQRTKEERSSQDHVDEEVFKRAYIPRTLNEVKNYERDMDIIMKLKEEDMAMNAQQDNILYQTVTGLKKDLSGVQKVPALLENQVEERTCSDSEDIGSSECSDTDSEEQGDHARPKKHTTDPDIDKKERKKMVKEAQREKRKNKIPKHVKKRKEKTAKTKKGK
# [6] = molecular target: Cyclin-dependent kinase 7 (Homo sapiens) (UniProt P50613); assay: Inhibition of CDK7 at 1 uM
# Cyclin-dependent kinase 7 (Homo sapiens), sequence (P50613 whole entry): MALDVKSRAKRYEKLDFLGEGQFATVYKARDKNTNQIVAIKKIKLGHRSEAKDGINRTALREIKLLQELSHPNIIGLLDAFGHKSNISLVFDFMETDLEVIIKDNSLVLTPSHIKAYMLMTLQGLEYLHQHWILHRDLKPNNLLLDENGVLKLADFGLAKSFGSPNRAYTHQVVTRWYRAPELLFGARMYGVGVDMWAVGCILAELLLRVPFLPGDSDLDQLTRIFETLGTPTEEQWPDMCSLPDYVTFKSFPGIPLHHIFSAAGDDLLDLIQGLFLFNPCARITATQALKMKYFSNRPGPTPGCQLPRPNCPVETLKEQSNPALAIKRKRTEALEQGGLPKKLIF
# Casein kinase I isoform epsilon (Homo sapiens), sequence (P49674 whole entry, looked up, canonical isoform): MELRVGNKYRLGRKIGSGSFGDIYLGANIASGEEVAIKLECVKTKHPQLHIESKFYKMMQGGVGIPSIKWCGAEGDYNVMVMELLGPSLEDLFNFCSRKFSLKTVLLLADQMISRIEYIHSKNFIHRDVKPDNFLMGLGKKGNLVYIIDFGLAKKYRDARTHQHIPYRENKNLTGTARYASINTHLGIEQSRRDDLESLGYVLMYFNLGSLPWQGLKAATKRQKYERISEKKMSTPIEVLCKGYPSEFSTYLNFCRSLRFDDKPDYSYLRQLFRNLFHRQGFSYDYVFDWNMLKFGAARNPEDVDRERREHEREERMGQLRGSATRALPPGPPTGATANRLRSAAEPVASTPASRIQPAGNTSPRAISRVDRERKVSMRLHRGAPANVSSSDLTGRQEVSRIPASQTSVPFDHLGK
# Phosphatidylinositol 4,5-bisphosphate 3-kinase catalytic subunit alpha isoform (Homo sapiens), P42336 [Q546K], sequence (P42336 whole entry Q546K, canonical isoform): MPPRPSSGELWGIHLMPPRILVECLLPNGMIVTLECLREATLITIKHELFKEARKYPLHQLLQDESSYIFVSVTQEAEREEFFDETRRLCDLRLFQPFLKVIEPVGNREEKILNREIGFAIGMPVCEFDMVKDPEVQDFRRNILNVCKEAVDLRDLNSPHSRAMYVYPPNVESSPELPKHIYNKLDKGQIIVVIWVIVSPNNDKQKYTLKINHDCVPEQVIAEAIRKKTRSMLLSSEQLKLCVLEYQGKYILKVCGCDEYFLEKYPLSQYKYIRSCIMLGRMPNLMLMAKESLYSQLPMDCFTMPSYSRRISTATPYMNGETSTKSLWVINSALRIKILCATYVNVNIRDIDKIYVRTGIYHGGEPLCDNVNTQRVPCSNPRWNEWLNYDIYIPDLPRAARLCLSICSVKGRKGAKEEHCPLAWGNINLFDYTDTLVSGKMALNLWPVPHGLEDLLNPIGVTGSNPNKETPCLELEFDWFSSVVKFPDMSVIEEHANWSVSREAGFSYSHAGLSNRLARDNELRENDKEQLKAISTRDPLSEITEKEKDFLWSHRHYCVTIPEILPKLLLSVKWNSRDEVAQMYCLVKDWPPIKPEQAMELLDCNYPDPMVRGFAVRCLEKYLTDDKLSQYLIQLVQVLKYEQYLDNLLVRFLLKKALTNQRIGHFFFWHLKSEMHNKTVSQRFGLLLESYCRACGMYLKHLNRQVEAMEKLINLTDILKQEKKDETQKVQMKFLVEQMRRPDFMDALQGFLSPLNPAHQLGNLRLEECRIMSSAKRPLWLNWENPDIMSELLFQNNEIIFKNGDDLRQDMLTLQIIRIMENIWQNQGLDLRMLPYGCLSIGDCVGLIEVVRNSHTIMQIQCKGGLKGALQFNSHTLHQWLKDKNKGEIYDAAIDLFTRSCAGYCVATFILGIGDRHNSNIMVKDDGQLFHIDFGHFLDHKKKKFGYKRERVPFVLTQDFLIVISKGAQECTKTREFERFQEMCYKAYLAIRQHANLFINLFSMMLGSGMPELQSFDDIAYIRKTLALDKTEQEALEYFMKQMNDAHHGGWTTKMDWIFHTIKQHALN
inhibition [1] [%],inhibition [2] [%],inhibition [3] [%],inhibition [4] [%],inhibition [5] [%],inhibition [6] [%],Structure (SMILES)
< 50,< 50,< 50,< 50,< 50,< 50,CN1CCN(c2ccc(-c3cnc4c(c3)N(Cc3cc(Cl)ccc3C(F)(F)F)CCN4)cn2)CC1
< 50,< 50,< 50,–,< 50,–,O=C(O)c1ccc(-c2cnc3c(c2)N(Cc2cc(Cl)ccc2C(F)(F)F)CCN3)cc1
< 50,< 50,< 50,–,< 50,–,O=C(c1ccc(-c2cnc3c(c2)N(Cc2cc(Cl)ccc2C(F)(F)F)CCN3)cc1)N1CCC(N2CCCC2)CC1
< 50,< 50,< 50,–,< 50,–,COC1CCN(C(=O)c2ccc(-c3cnc4c(c3)N(Cc3cc(Cl)ccc3C(F)(F)F)CCN4)cc2)CC1
< 50,< 50,< 50,< 50,< 50,< 50,FC(F)(F)c1ccc(Cl)cc1CN1CCNc2ncc(-c3ccnc(N4CCNCC4)c3)cc21
< 50,< 50,< 50,< 50,< 50,< 50,CC(=O)N1CCN(c2cc(-c3cnc4c(c3)N(Cc3cc(Cl)ccc3C(F)(F)F)CCN4)ccn2)CC1
< 50,< 50,< 50,< 50,< 50,< 50,CN1CCN(c2ccc(-c3cnc4c(c3)N(Cc3cc(F)ccc3F)CCN4)cn2)CC1
< 50,< 50,< 50,< 50,< 50,< 50,CN1CCN(c2ccc(-c3cnc4c(c3)N(Cc3c(F)ccc(F)c3Cl)CCN4)cn2)CC1
< 50,< 50,< 50,–,< 50,–,O=C(c1ccc(-c2cnc3c(c2)N(Cc2cc(Cl)ccc2C(F)(F)F)CCN3)cc1)N1CCCCC1
< 50,< 50,< 50,< 50,< 50,< 50,CN1CCN(c2ccc(-c3cnc4c(c3)N(Cc3cc(Cl)ccc3Cl)CCN4)cn2)CC1
